# According to ChEMBL document CHEMBL1153179, “Optimization of orally bioavailable alkyl amine renin inhibitors” (Bioorg Med Chem Lett, 2010):
# The source made the active and inactive calls. No cut-off for these calls is given here.
# Legend:
# [1] = target: T1, Renin (Homo sapiens, UniProt P00797); assay: Inhibition of human recombinant renin assessed as decrease in plasma renin activity by competitive radioimmunoassay in presence of human plasma
# T1 sequence (P00797 whole entry): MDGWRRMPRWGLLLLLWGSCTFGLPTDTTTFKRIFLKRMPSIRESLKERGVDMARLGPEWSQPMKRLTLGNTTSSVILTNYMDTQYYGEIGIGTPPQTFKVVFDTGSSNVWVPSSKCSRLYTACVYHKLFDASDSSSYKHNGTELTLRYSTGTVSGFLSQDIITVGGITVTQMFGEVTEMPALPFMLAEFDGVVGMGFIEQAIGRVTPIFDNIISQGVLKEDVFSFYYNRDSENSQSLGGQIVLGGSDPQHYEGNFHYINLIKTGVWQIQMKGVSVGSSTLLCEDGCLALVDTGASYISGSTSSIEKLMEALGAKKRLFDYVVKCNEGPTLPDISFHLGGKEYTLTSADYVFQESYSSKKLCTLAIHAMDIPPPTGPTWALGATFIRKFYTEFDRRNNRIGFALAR
# [2] = target: T1, Renin; assay: Inhibition of trypsin-activated human recombinant renin
# [3] = (§1) AUC (0 to t) in rat at 10 mg/kg, po; format: ADME, organism-based, Plasma; design: dose 10 mg/kg, route oral; conditions: plasma
# [4] = Volume of distribution at steady state in rat at 10 mg/kg, po or 2 mg/kg, iv; format: ADME, organism-based; conditions: in vivo, read-out: Vdss
# [5] = (§2) Oral bioavailability in rat at 10 mg/kg; format: ADME, organism-based; conditions: in vivo
# [6] = Clearance in rat at 2 mg/kg, iv; format: ADME, organism-based; design: dose 2 mg/kg, route intravenous; conditions: in vivo
# [7] = Cmax in rat at 10 mg/kg, po; format: ADME, organism-based; design: dose 10 mg/kg, route oral; conditions: in vivo
# [8] = Tmax in rat at 10 mg/kg, po; format: ADME, organism-based; design: dose 10 mg/kg, route oral; conditions: in vivo
# [9] = Half life in rat at 10 mg/kg, po; format: ADME, organism-based; design: dose 10 mg/kg, route oral; conditions: in vivo
# [10] = system: Rattus norvegicus; assay: Reduction in mean blood pressure in double transgenic rat model of hypertension at 10 mg/kg, po after 24 hrs; format: functional, organism-based; design: dose 10 mg/kg
# How it was run: (§3)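 Double transgenic rats expressing human renin and human angiotensinogen (dTGR) given a single 10 mg/kg oral dose; mean arterial pressure followed over 24 h against vehicle-treated animals, with statistical significance assessed.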
# [11] = Cmax in cynomolgus monkey at 2 mg/kg, po; format: ADME, organism-based, Macaca fascicularis; design: dose 2 mg/kg, route oral; conditions: in vivo
# [12] = Oral bioavailability in cynomolgus monkey at 2 mg/kg; format: ADME, organism-based, Macaca fascicularis; conditions: in vivo
# [13] = Clearance in cynomolgus monkey at 1 mg/kg, iv; format: ADME, organism-based, Macaca fascicularis; design: dose 1 mg/kg, route intravenous; conditions: in vivo
# [14] = AUC (0 to t) in cynomolgus monkey at 2 mg/kg, po; format: ADME, organism-based, Macaca fascicularis; design: dose 2 mg/kg, route oral; conditions: plasma
# [15] = Tmax in cynomolgus monkey at 2 mg/kg, po; format: ADME, organism-based, Macaca fascicularis; design: dose 2 mg/kg, route oral; conditions: in vivo
# [16] = Half life in cynomolgus monkey at 2 mg/kg, po; format: ADME, organism-based, Macaca fascicularis; design: dose 2 mg/kg, route oral; conditions: in vivo
# [17] = system: Rattus norvegicus; assay: as §1; format: ADME, organism-based, Plasma; design: dose 10 mg/kg, route oral; conditions: in vivo
# [18] = system: Rattus norvegicus; assay: as §2; format: ADME, organism-based; conditions: in vivo
# [19] = Volume of distribution at steady state in cynomolgus monkey at 1 mg/kg, iv or 2 mg/kg, po; format: ADME, organism-based, Macaca fascicularis; conditions: in vivo, read-out: VDss
# [20] = AUC (0 to 32 hrs) in cynomolgus monkey at 2 mg/kg, po; format: ADME, organism-based, Macaca fascicularis; design: time < 32 hr, dose 2 mg/kg, route oral; conditions: plasma
# [21] = Selectivity for human recombinant renin over beta-secretase
# [22] = Half life in human liver microsomes; format: ADME, Microsome
# [23] = Tmax in cynomolgus monkey at 1 mg/kg, po; format: ADME, organism-based, Macaca fascicularis; design: dose 1 mg/kg, route oral; conditions: in vivo
# [24] = system: Rattus norvegicus; assay: Reduction in mean blood pressure in double transgenic rat model of hypertension at 10 mg/kg, po after >20 hrs; format: functional, organism-based; design: dose 10 mg/kg; how it was run: as §3
# [25] = Selectivity for human recombinant renin over cathepsin D
# [26] = Selectivity for human recombinant renin over cathepsin E
# [27] = Volume of distribution at steady state in cynomolgus monkey at 1 mg/kg, iv or 1 mg/kg, po; format: ADME, organism-based, Macaca fascicularis; conditions: in vivo, read-out: Vdss
# [28] = AUC (0 to t) in cynomolgus monkey at 1 mg/kg, po; format: ADME, organism-based, Macaca fascicularis; design: dose 1 mg/kg, route oral; conditions: plasma
# [29] = Oral bioavailability in cynomolgus monkey at 1 mg/kg; format: ADME, organism-based, Macaca fascicularis; conditions: in vivo
# How it was run: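 Cynomolgus monkeys were dosed with the fumarate salt orally at 1 mg/kg and intravenously at 1 mg/kg. Oral bioavailability (F, %) was reported alongside oral Cmax, tmax, AUC(0-t), oral t1/2, IV clearance and Vss.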
# [30] = Half life in cynomolgus monkey at 1 mg/kg, po; format: ADME, organism-based, Macaca fascicularis; design: dose 1 mg/kg, route oral; conditions: in vivo
# [31] = Cmax in cynomolgus monkey at 1 mg/kg, po; format: ADME, organism-based, Macaca fascicularis; design: dose 1 mg/kg, route oral; conditions: in vivo
smiles,measurement,setting,value
CNC[C@H](CC1CCCCC1)NC(=O)N1CCC[C@@H]([C@@H](OCCNC(=O)OC)c2cc(Cl)ccc2F)C1,IC50,[1],2.1 nM
same,IC50,[2],0.62 nM
CNC[C@H](CC1CCCCC1)NC(=O)N1CCC[C@@H]([C@@H](OCCNC(=O)OC)c2cccc(F)c2)C1,IC50,[1],1.8 nM
same,AUC(0-t),[3],380 ng·h/mL
same,Vd,[4],61 L/kg
same,bioavailability,[5],22.1%
same,clearance,[6],58 mL/min/kg
same,Cmax,[7],123 ng/mL
same,Tmax,[8],2 h
same,IC50,[2],0.59 nM
same,half-life,[9],12.7 h
CCOCCCO[C@@H](c1ccccc1)[C@@H]1CCCN(C(=O)N[C@H](CNC)CC2CCCCC2)C1,AUC(0-t),[3],832 ng·h/mL
same,half-life,[9],5.9 h
CCC(=O)NCCC[C@@](O)(c1cccc(Cl)c1)[C@@H]1CCCN(C(=O)N[C@H](CNC)CC2CCCCC2)C1,IC50,[1],21 nM
same,IC50,[2],1.5 nM
CNC[C@H](CC1CCCCC1)NC(=O)N1CCC[C@@H]([C@@H](OCCNC(=O)OC)c2cccc(C)c2)C1,IC50,[1],4 nM
same,IC50,[2],0.47 nM
CNC[C@H](CC1CCCCC1)NC(=O)N1CCC[C@@H]([C@@H](OCCNC(=O)OC)c2ccc(F)c(F)c2)C1,IC50,[1],16.6 nM
same,IC50,[2],2.5 nM
CCOC(=O)NCCC[C@@](O)(c1cccc(Cl)c1)[C@@H]1CCCN(C(=O)N[C@H](CNC)CC2CCCCC2)C1,IC50,[1],170 nM
same,IC50,[2],14 nM
COCCCOc1cc(C[C@@H](C[C@H](N)[C@@H](O)C[C@H](C(=O)NCC(C)(C)C(N)=O)C(C)C)C(C)C)ccc1OC,AUC(0-t),[3],21 ng·h/mL
same,Activity,[10],Active
same,Cmax,[11],29.5 ng/mL
same,bioavailability,[12],1.4%
same,clearance,[13],2.5 mL/min/kg
same,AUC(0-t),[14],154 ng·h/mL
same,Tmax,[15],1.3 h
same,half-life,[16],9.8 h
same,half-life,[9],13.5 h
CNC[C@H](CC1CCCCC1)NC(=O)N1CCC[C@@H]([C@@H](OCCNC(=O)OC)c2cc(F)cc(F)c2)C1,IC50,[1],1.2 nM
same,IC50,[2],0.23 nM
CNC[C@H](CC1CCCCC1)NC(=O)N1CCC[C@@H]([C@@H](OCCNC(=O)OC)c2ccccc2)C1,IC50,[1],2.9 nM
same,IC50,[2],1.17 nM
CNC[C@H](CC1CCCCC1)NC(=O)N1CCC[C@@H]([C@@](O)(CCCNC(=O)C2CC2)c2cccc(Cl)c2)C1,IC50,[1],79 nM
same,IC50,[2],17 nM
CNC[C@H](CC1CCCCC1)NC(=O)N1CCC[C@@H]([C@@](O)(CCCNC(C)=O)c2cccc(Cl)c2)C1,IC50,[1],16 nM
same,Vd,[4],117 L/kg
same,clearance,[6],23 mL/min/kg
CNC[C@H](CC1CCCCC1)NC(=O)N1CCC[C@@H]([C@@](O)(CCCNC(=O)OC)c2cccc(Cl)c2)C1,IC50,[1],3.7 nM
same,AUC(0-t),[3],10 ng·h/mL
same,Vd,[4],29 L/kg
same,bioavailability,[5],0.3%
same,clearance,[6],34 mL/min/kg
same,Cmax,[7],5 ng/mL
same,Tmax,[8],0.9 h
same,IC50,[2],0.18 nM
same,half-life,[9],1.8 h
CNC[C@H](CC1CCCCC1)NC(=O)N1CCC[C@@H]([C@@](O)(CCCNC(=O)N(C)C)c2cccc(Cl)c2)C1,IC50,[2],2260 nM
COC(=O)NCCO[C@@H](c1cccc(F)c1)[C@@H]1CCCN(C(=O)N[C@H](CN)CC2CCCCC2)C1,IC50,[1],3.3 nM
same,IC50,[2],0.58 nM
CNC[C@H](CC1CCCCC1)NC(=O)N1CCC[C@@H]([C@@](O)(CCCNS(C)(=O)=O)c2cccc(Cl)c2)C1,IC50,[2],177 nM
CCNC[C@H](CC1CCCCC1)NC(=O)N1CCC[C@@H]([C@@H](OCCNC(=O)OC)c2cccc(F)c2)C1,IC50,[1],18 nM
same,IC50,[2],2.1 nM
CNC[C@H](CC1CCCCC1)NC(=O)N1CCC[C@@H]([C@@H](OCCNC(=O)OC)c2cc(F)cc(Cl)c2)C1,IC50,[1],1.5 nM
same,AUC,[17],166 ng·h/mL
same,Vd,[4],38 L/kg
same,F,[18],13.1%
same,Cmax,[7],54 ng/mL
same,Tmax,[8],4 h
same,IC50,[2],0.52 nM
same,half-life,[9],7.2 h
CNC[C@H](CC1CCCCC1)NC(=O)N1CCC[C@@H]([C@@H](OCCNC(=O)OC)c2cccc(F)c2F)C1,IC50,[1],6.2 nM
same,IC50,[2],1.7 nM
CNC[C@H](CC1CCCCC1)NC(=O)N1CCC[C@@H]([C@@H](OCCNC(=O)OC)c2cc(F)ccc2F)C1,IC50,[1],2.7 nM
same,IC50,[2],0.62 nM
CNC[C@H](CC1CCCCC1)NC(=O)N1CCC[C@@H]([C@@H](OCCNC(=O)OC)c2cccc(Cl)c2F)C1,IC50,[1],3.4 nM
same,IC50,[2],0.61 nM
CCNC[C@H](CC1CCCCC1)NC(=O)N1CCC[C@@H]([C@@H](OCCNC(=O)OC)c2cccc(Cl)c2)C1,IC50,[1],7.7 nM
same,IC50,[2],0.87 nM
CNC[C@H](CC1CCCCC1)NC(=O)N1CCC[C@@H]([C@@](O)(CCCNC(=O)NC)c2cccc(Cl)c2)C1,IC50,[1],141 nM
same,IC50,[2],46 nM
CNC[C@H](CC1CCCCC1)NC(=O)N1CCC[C@@H]([C@@](O)(CCCCOC)c2cccc(Cl)c2)C1,AUC(0-t),[3],472 ng·h/mL
same,Cmax,[11],116 ng/mL
same,bioavailability,[12],16%
same,Vd,[19],6.1 L/kg
same,clearance,[13],5.2 mL/min/kg
same,AUC(0-t) at 32 h,[20],615 ng·h/mL
same,Tmax,[15],2.7 h
same,half-life,[16],15 h
CNC[C@H](CC1CCCCC1)NC(=O)N1CCC[C@@H]([C@@H](OCCNC(=O)OC)c2cccc(Cl)c2)C1,IC50,[1],0.82 nM
same,AUC(0-t),[3],301 ng·h/mL
same,Selectivity ratio,[21],> 1000
same,half-life,[22],> 0.5 h
same,Vd,[4],19 L/kg
same,clearance,[13],11.7 mL/min/kg
same,Tmax,[23],1 h
same,Activity,[24],Active
same,Selectivity ratio,[25],> 1000
same,bioavailability,[5],9.4%
same,clearance,[6],36 mL/min/kg
same,Selectivity ratio,[26],> 1000
same,Cmax,[7],94 ng/mL
same,Vd,[27],9.8 L/kg
same,AUC(0-t),[28],130 ng·h/mL
same,Tmax,[8],3 h
same,IC50,[2],0.48 nM
same,bioavailability,[29],9.9%
same,half-life,[9],9.7 h
same,half-life,[30],29.2 h
same,Cmax,[31],33.3 ng/mL
CCCC(=O)NCCC[C@@](O)(c1cccc(Cl)c1)[C@@H]1CCCN(C(=O)N[C@H](CNC)CC2CCCCC2)C1,IC50,[2],57 nM
COC(=O)NCCO[C@@H](c1cccc(Cl)c1)[C@@H]1CCCN(C(=O)N[C@H](CN)CC2CCCCC2)C1,IC50,[1],2.6 nM
same,AUC(0-t),[3],201 ng·h/mL
same,Vd,[4],51 L/kg
same,bioavailability,[5],7.2%
same,clearance,[6],53 mL/min/kg
same,Cmax,[7],63 ng/mL
same,Tmax,[8],4 h
same,IC50,[2],0.48 nM
same,half-life,[9],7.8 h
CNC[C@H](CC1CCCCC1)NC(=O)N1CCC[C@@H]([C@@](O)(CCCNS(N)(=O)=O)c2cccc(Cl)c2)C1,IC50,[1],297 nM
same,IC50,[2],46 nM
CNC[C@H](CC1CCCCC1)NC(=O)N1CCC[C@@H]([C@@](O)(CCCNC(N)=O)c2cccc(Cl)c2)C1,IC50,[1],200 nM
same,IC50,[2],31 nM
